We go through 19 compounds from ChEMBL document CHEMBL3271934, “Inhibition of separated forms of phosphodiesterases from pig coronary arteries by uracils and by 7-substituted derivatives of 1-methyl-3-isobutylxanthine” (J Med Chem, 1976).

Test [1] in a line: Inhibition of phosphodiesterase (peak-1) isolated from pig coronary artery assessed as inhibition of cAMP hydrolysis using 1 uM cAMP substrate in presence of 3% Me2SO. The conditions noted are these: Sus scrofa; read-out: I50. Summed up: (§1)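 Enzyme is a separated phosphodiesterase form from pig coronary arteries, assayed with 1 μM substrate at 30° for 30 min. Enzyme dilution gave 10–20% hydrolysis without inhibitor. Compounds were added from 30% Me2SO, giving a final 3% Me2SO in all tubes. Peak I received an optimal amount of activator (15 μg protein). I50 was read from concentration–percent inhibition curves spanning 10^-7 to 10^-4 M (10^-3 M if soluble). MIX reference was run each experiment. Results are mean ± SEM of duplicate determinations across enzyme preparations.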

The species named for test [2] is Sus scrofa. The test is described as follows: Inhibition of phosphodiesterase (peak-2) isolated from pig coronary artery assessed as inhibition of cAMP hydrolysis at 10^-4 M using 1 uM cAMP substrate in presence of 3% Me2SO. The method in brief:
(§2)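 Percent inhibition was measured at a single 10^-4 M concentration against a separated pig coronary artery phosphodiesterase form. Conditions: 1 μM substrate, 30°, 30 min, enzyme dilution giving 10–20% uninhibited hydrolysis, final 3% Me2SO in all tubes including blank. Peak I was assayed with an optimal amount of activator (15 μg protein). Results are duplicate determinations, mean ± SEM over separate enzyme preparations.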

A short description of test [3]: Inhibition of phosphodiesterase (peak-2) isolated from pig coronary artery assessed as inhibition of cAMP hydrolysis using 1 uM cAMP substrate in presence of 3% Me2SO. The conditions noted are these: Sus scrofa; read-out: I50. The method in brief: as §1
The nature of test [4]: Inhibition of phosphodiesterase (peak-1) isolated from pig coronary artery assessed as inhibition of cGMP hydrolysis using 1 uM cGMP substrate in presence of 3% Me2SO. As to conditions: Sus scrofa; read-out: I50. The method in brief:
as §1

The species named for test [5] is Sus scrofa. Kind of test: Inhibition of phosphodiesterase (peak-1) isolated from pig coronary artery assessed as inhibition of cGMP hydrolysis at 10^-4 M using 1 uM cGMP substrate in presence of 3% Me2SO. The method in brief:
as §2

For test [6], the species on record is Sus scrofa. Kind of test: Inhibition of phosphodiesterase (peak-1) isolated from pig coronary artery assessed as inhibition of cAMP hydrolysis at 10^-4 M using 1 uM cAMP substrate in presence of 3% Me2SO. The method in brief: as §2
For test [7], the species on record is Sus scrofa. Kind of test: Inhibition of phosphodiesterase (peak-1) isolated from pig coronary artery assessed as inhibition of cGMP hydrolysis at 10^-7 to 10^-4 M using 1 uM cGMP substrate in presence of 3% EtOH.
For test [8], the species on record is Sus scrofa. The test is described as follows: Inhibition of phosphodiesterase (peak-1) isolated from pig coronary artery assessed as inhibition of cAMP hydrolysis at 10^-7 to 10^-4 M using 1 uM cAMP substrate in presence of 3% EtOH.
The species named for test [9] is Sus scrofa. Kind of test: Inhibition of phosphodiesterase (peak-2) isolated from pig coronary artery assessed as inhibition of cAMP hydrolysis at 10^-7 to 10^-4 M using 1 uM cAMP substrate in presence of 3% EtOH.

pIC50: −log10 of the molar value. Active and inactive are the calls of the source. The calls are words filed in the database; no cut-off is given here.

Usually inhibition stands for the share of the control response that was lost under treatment. Regarding `CC(C)Cn1c(=O)n(C)c(=O)c2c1ncn2Cc1ccc([N+](=O)[O-])cc1`, the values for the pIC50 in test [1], in test [3] and in test [4] were 4.57, below 4.00 and 4.47, respectively. Also, the inhibition in the test filed under Sus scrofa [2] worked out at 44%.

Turning to `CC(C)Cn1c(=O)n(C)c(=S)c2c1ncn2Cc1ccccc1`, the pIC50 is 5.57 in [1], 4.55 in test [3] and 5.48 in test [4].

As to `CC(C)Cn1c(N)c(NCc2ccccc2)c(=O)n(C)c1=O`, the inhibition in the test listed under Sus scrofa [5] was found to be 30%; in the test listed under Sus scrofa [2], 9%; in the test filed under Sus scrofa [6] it was 37%.

Consider `CC(C)Cn1cc(NCc2ccccc2)c(=O)n(C)c1=O`, for which the results for the inhibition in the test listed under Sus scrofa [5], in the test listed under Sus scrofa [2] and in the test filed under Sus scrofa [6] were 10%, 6% and 17%, respectively.

Consider `CC(C)Cn1c(=O)n(C)c(=O)c2c1ncn2CCc1ccccc1`, for which the pIC50 in test [1] is 4.77; in [3], below 4.00; in test [4] it was 4.55. Moreover, the inhibition in the test listed under Sus scrofa [2] is 41%.

In the case of `CC(C)CCn1cnc2c1c(=O)n(C)c(=O)n2CC(C)C`, the pIC50 was 4.72 in [1], below 4.00 in test [3] and 4.80 in test [4]. Further, the inhibition in the test filed under Sus scrofa [2] is 36%.

Turning to `Cn1c(N)c(NCc2ccccc2)c(=O)n(C)c1=O`, the inhibition in the test listed under Sus scrofa [5] turned out to be 17%; in the test listed under Sus scrofa [2], 15%; in the test listed under Sus scrofa [6] it was 26%.

`CC(C)Cn1c(=O)n(C)c(=O)c2c1ncn2C`: the pIC50 is 4.26 in [1], 3.90 in [3] and 4.19 in test [4].

For `CC(C)Cn1c(=O)n(C)c(=O)c2c1ncn2Cc1ccc(Cl)cc1`, the results for the pIC50 in [1], in test [3] and in [4] were 5.64, 4.37 and 5.68, respectively.

`CC(C)Cn1c(=O)n(C)c(=S)c2[nH]cnc21`: the pIC50 was 5.26 in [1], 5.17 in test [3] and 5.15 in test [4].

Regarding `CC(C)Cn1c(=O)n(C)c(=O)c2nc[nH]c21` [ISOBUTYLMETHYLXANTHINE], the results for the pIC50 in test [1], in test [3] and in test [4] were 5.41, 4.82 and 5.20, respectively. The inhibition entry in the test listed under Sus scrofa [7], in the test filed under Sus scrofa [8] and in the test listed under Sus scrofa [9] was “Active” throughout.

For `CC(C)Cn1c(=O)n(C)c(=O)c2c1ncn2Cc1ccccc1`, the values for the pIC50 in test [1], in test [3] and in test [4] were 5.44, 3.97 and 5.36, respectively. Besides, the inhibition entry in the test listed under Sus scrofa [7], in the test listed under Sus scrofa [8] and in the test listed under Sus scrofa [9] was “Active” throughout.

As for `CC(C)Cn1c(=O)n(C)c(=O)c2c1ncn2CC1CC1`, the figures for the pIC50 in test [1], in test [3] and in test [4] were 5.43, 4.70 and 5.21, respectively.

For `COc1ccccc1Cn1cnc2c1c(=O)n(C)c(=O)n2CC(C)C`, the pIC50 in test [1] was 4.72; in [3], 4.12; in [4], 4.59.

For `C#CCn1cnc2c1c(=O)n(C)c(=O)n2CC(C)C`, the pIC50 was 4.55 in test [1], 4.19 in test [3] and 4.44 in test [4].

On to `CC(C)Cn1c(=O)n(C)c(=O)c2c1ncn2Cc1ccncc1`, for which the pIC50 in [1] was 3.98; in test [3], below 3.52; in test [4] it was 3.84. The inhibition in the test filed under Sus scrofa [2] amounted to 30%.

With `COc1cc(Cn2cnc3c2c(=O)n(C)c(=O)n3CC(C)C)cc(OC)c1OC`, the pIC50 in [1] was 4.46; in [3] it was below 4.00; in test [4], 4.34. Also, the inhibition in the test listed under Sus scrofa [2] amounted to 31%.

For the compound `CC(C)Cn1c(=O)n(C)c(=O)c2c1ncn2Cc1ccccc1[N+](=O)[O-]`, the pIC50 in [1] is 4.39; in test [3] it was 3.85; in test [4], 4.22.

For `CC(C)Cn1c(=O)n(C)c(=O)c2c1ncn2Cc1cccc(Cl)c1`, the pIC50 is 5.89 in test [1], 4.32 in test [3] and 5.68 in test [4].
